ChEMBL document CHEMBL5705886, “GSK1070916, a potent Aurora B/C kinase inhibitor with broad antitumor activity in tissue culture cells and human tumor xenograft models” (Mol Cancer Ther, 2009)
The source made the active and inactive calls. No cut-off for these calls is given here.

Tests used:
[1] = Antiproliferative activity against human 1A2 cells assessed as inhibition of cell viability measured for 6 to 7 days by cell titer glo assay; assay type: functional, cell-based
Summary of the method: (§1)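 Tumor lines plated in recommended growth media, overnight at 37°C, 5% CO2, then given serial dilutions; a T=0 plate read with CellTiter-Glo at dosing. After 6–7 d of exposure, viability read by CellTiter-Glo luminescence. No-cell wells subtracted, data expressed as % of DMSO control.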

HeLa = assay: Antiproliferative activity against human HeLa cells assessed as inhibition of cell viability measured for 6 to 7 days by cell titer glo assay; assay type: functional, cell-based
Summary of the method: (§2)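 Cells seeded in recommended growth medium, incubated overnight at 37°C in 5% CO2, then exposed to serial dilutions of inhibitor for 6–7 d. A parallel plate was read with CellTiter-Glo at compound addition as a T=0 value. The luminescent viability readout had no-cell background subtracted and was expressed as % of DMSO control.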

SK-MEL-2 = assay: Antiproliferative activity against human SK-MEL-2 cells assessed as inhibition of cell viability measured for 6 to 7 days by cell titer glo assay; assay type: functional, cell-based
Summary of the method: (§3)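 Cells seeded in recommended growth medium, held overnight at 37°C in 5% CO2, then exposed to serial dilutions of inhibitor for 6–7 d. A time-zero plate was read with CellTiter-Glo at dosing. Luminescent viability read at the end. No-cell wells subtracted as background, data expressed as percent of DMSO control.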

COLO-320-HSR = assay: Antiproliferative activity against human COLO 320HSR cells assessed as inhibition of cell viability measured for 6 to 7 days by cell titer glo assay; assay type: functional, cell-based; summary of the method: as §1
L-428 = assay: Antiproliferative activity against human L-428 cells assessed as inhibition of cell viability measured for 6 to 7 days by cell titer glo assay; assay type: functional, cell-based; summary of the method: as §2
RCK8 = assay: Antiproliferative activity against human RCK8 cells assessed as inhibition of cell viability measured for 6 to 7 days by cell titer glo assay; assay type: functional, cell-based; summary of the method: as §3
[2] = In vivo inhibition of Aurora B in human HCT-116 cells xenografted in athymic nude mouse assessed as reduction in HH3-S10 phosphorylation at 100 mg/kg, ip single dose measured upto 24 hrs relative to control; assay type: functional; design: scale not given: the % may be the effect or the level left
NB-4 = assay: Antiproliferative activity against human NB4 cells assessed as inhibition of cell viability measured for 6 to 7 days by cell titer glo assay; assay type: functional, cell-based; summary of the method: as §2
SK-MEL-5 = assay: Antiproliferative activity against human SK-MEL-5 cells assessed as inhibition of cell viability measured for 6 to 7 days by cell titer glo assay; assay type: functional, cell-based; summary of the method: as §3
[3] = Antiproliferative activity against human OCI-M1 cells assessed as inhibition of cell viability measured for 6 to 7 days by cell titer glo assay; assay type: functional, cell-based; summary of the method: as §3
NCI-H460 = assay: Antitumor activity in human NCI-H460 cells xenografted in nude mouse assessed as reduction in tumor growth at 25 to 100 mg/kg, ip administered once daily for 5 consecutive days with 2 days off scheduled for 3 cycles measured upto 60 days; settings: dose 25-100 mg/kg, time 60.0 day
Pfeiffer = assay: Antiproliferative activity against human Pfeiffer cells assessed as inhibition of cell viability measured for 6 to 7 days by cell titer glo assay; assay type: functional, cell-based; summary of the method: as §3
A549 = assay: Effect on cell cycle distribution in human A549 cells assessed as increase in 4N DNA content at 2 to 5000 nM incubated for 24 to 72 hrs by flow cytometry based analysis; assay type: functional; settings: dose 2-5000 nM, time 24-72 hrs
MCF7 = assay: Antitumor activity in human MCF7 cells xenografted in SCID mouse assessed as reduction in tumor growth at 50 to 100 mg/kg, ip administered once daily for 5 consecutive days with 2 days off scheduled for 3 cycles measured upto 60 days; assay type: functional, organism-based; settings: dose 50-100 mg/kg, time <= 60.0 day
[4] = Antiproliferative activity against human ALL-SIL cells assessed as inhibition of cell viability measured for 6 to 7 days by cell titer glo assay; assay type: functional, cell-based; summary of the method: as §1
HEC-1B cell line = assay: Antiproliferative activity against human HEC-1B cell line assessed as inhibition of cell viability measured for 6 to 7 days by cell titer glo assay; assay type: functional, cell-based; summary of the method: as §1
GDM-1 = assay: Antiproliferative activity against human GDM-1 cells assessed as inhibition of cell viability measured for 6 to 7 days by cell titer glo assay; assay type: functional, cell-based; summary of the method: as §1
HT-29 = assay: Antiproliferative activity against human HT-29 cells assessed as inhibition of cell viability measured for 6 to 7 days by cell titer glo assay; assay type: functional, cell-based; summary of the method: as §2
MV-4-11 (human) = assay: Antitumor activity in human MV-4-11 cells xenografted in NOD-SCID mouse assessed as median survival time at 20 mg/kg, ip administered once daily for 5 consecutive days with 2 days off scheduled for 3 cycles measured upto 120 days; settings: time <= 120 day
PC-3 = assay: Antiproliferative activity against human PC-3 cells assessed as inhibition of cell viability measured for 6 to 7 days by cell titer glo assay; assay type: functional, cell-based; summary of the method: as §3
A498 = assay: Antiproliferative activity against human A498 cells assessed as inhibition of cell viability measured for 6 to 7 days by cell titer glo assay; assay type: functional, cell-based; summary of the method: as §1
[5] = Toxicity in SCID nude mouse xenografted with human K562 cells assessed as drug tolerance at 100 mg/kg, ip administered once daily for 5 consecutive days with 2 days off scheduled for 3 cycles measured upto 60 days; assay type: organism-based; settings: in vivo, 1440 h, time < 60 day
U-937 = assay: Antiproliferative activity against human U-937 cells assessed as inhibition of cell viability measured for 6 to 7 days by cell titer glo assay; assay type: functional, cell-based
[6] = Antiproliferative activity against human M-07e cells assessed as inhibition of cell viability measured for 6 to 7 days by cell titer glo assay; assay type: functional, cell-based; summary of the method: as §2
DB = assay: Antiproliferative activity against human DB cells assessed as inhibition of cell viability measured for 6 to 7 days by cell titer glo assay; assay type: functional, cell-based; summary of the method: as §1
[7] = Toxicity in SCID nude mouse xenografted with human COLO 205 cells assessed as body weight loss at 25 to 100 mg/kg, ip administered once daily for 5 consecutive days with 2 days off scheduled for 2 cycles measured upto 60 days relative to control; assay type: organism-based; settings: in vivo, 1440 h, dose 25-100 mg/kg, time < 60 day
NCI-H157 = assay: Antiproliferative activity against human NCI-H157 cells assessed as inhibition of cell viability measured for 6 to 7 days by cell titer glo assay; assay type: functional, cell-based; summary of the method: as §2
GA-10 = assay: Antiproliferative activity against human GA-10 cells assessed as inhibition of cell viability measured for 6 to 7 days by cell titer glo assay; assay type: functional, cell-based; summary of the method: as §1
[8] = Toxicity in SCID nude mouse xenografted with human SW620 cells assessed as body weight loss at 25 to 100 mg/kg, ip administered once daily for 5 consecutive days with 2 days off scheduled for 3 cycles measured upto 60 days relative to control; assay type: organism-based, SW-620; settings: in vivo, 1440 h, dose 25-100 mg/kg, time 60 day
MEG-01 = assay: Antiproliferative activity against human MEG-01 cells assessed as inhibition of cell viability measured for 6 to 7 days by cell titer glo assay; assay type: functional, cell-based; summary of the method: as §2
[9] = Toxicity in SCID nude mouse xenografted with human A549 cells assessed as body weight loss at 25 to 100 mg/kg, ip administered once daily for 5 consecutive days with 2 days off scheduled for 3 cycles measured upto 60 days relative to control; assay type: organism-based; settings: in vivo, 1440 h, dose 25-100 mg/kg, time < 60 day
WiDr = assay: Antiproliferative activity against human WiDr cells assessed as inhibition of cell viability measured for 6 to 7 days by cell titer glo assay; assay type: functional, cell-based

CCn1cc(-c2ccnc3[nH]c(-c4cccc(CN(C)C)c4)cc23)c(-c2ccc(NC(=O)N(C)C)cc2)n1 [GSK-1070916]
EC50 [1]: 9 nM | EC50 (HeLa): 13 nM | EC50 (SK-MEL-2): 2 nM | EC50 (COLO-320-HSR): 92 nM | EC50 (L-428): 31 nM | EC50 (RCK8): 38 nM | Activity [2]: >60% | EC50 (NB-4): 11 nM | EC50 (SK-MEL-5): 8 nM | EC50 [3]: 20 nM | Activity (NCI-H460): inactive | EC50 (Pfeiffer): 4 nM | Activity (A549): Active | Activity (MCF7): inactive | EC50 [4]: 2 nM | EC50 (HEC-1B cell line): 4 nM | EC50 (GDM-1): 21 nM | EC50 (HT-29): 10 nM | MST (MV-4-11 (human)): 103 days | EC50 (PC-3): 11 nM | EC50 (A498): 33 nM | Activity [5]: Toxic | EC50 (U-937): 5 nM | EC50 [6]: 13 nM | EC50 (DB): 11 nM | Activity [7]: < 15% | EC50 (NCI-H157): 8 nM | EC50 (GA-10): 4 nM | Activity [8]: < 15% | EC50 (MEG-01): 44 nM | Activity [9]: < 15% | EC50 (WiDr): 3 nM
